Source: PMC6318406 (Asian Pacific Journal of Cancer Prevention : APJCP, 2018)
“Also recorded” adds a separate entry of the source. Marks after values point to notes of the source that are not given here.

What was measured:
Format in all cases: in vivo, rat
[1] = test system: alpha-fetoprotein (AFP); test: Serum alpha-fetoprotein; conditions: HCC afflicted rats, 50 mg/kg b.wt orally daily for 5 weeks; mean ± SE
Method in brief: (§1)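 Female Wistar rats, 170-200 g, 10/group. HCC induced by oral NDEA in 0.9% saline, 20 mg/kg five times weekly for 4 weeks, then 10 mg/kg five times weekly for 1 week. Saline-dosed healthy and untreated HCC groups. Overnight fast after the last dose. Retro-orbital blood drawn under ether and clotted 45 min at room temperature. Serum spun at 1,800 x g for 15 min at 4°C and stored at -20°C. Rat ELISA kits. Mean ± SE; ANOVA with Tukey test.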

[2] = test system: endoglin (ENG); test: Serum endoglin; conditions: HCC afflicted rats, 50 mg/kg b.wt orally daily for 5 weeks; mean ± SE
Method in brief: as §1

[3] = test system: heat shock protein-70 (HSP-70); test: Serum heat shock protein-70; conditions: HCC afflicted rats, 50 mg/kg b.wt orally daily for 5 weeks; mean ± SE
Method in brief: as §1

[4] = test system: β-cell leukemia/lymphoma 2 (Bcl-2); test: Serum Bcl-2 by ELISA in NDEA-induced HCC rats; conditions: HCC afflicted rats, 50 mg/kg b.wt orally daily for 5 weeks
Method in brief: as §1

[5] = test system: pro-caspase 3; test: Serum pro-caspase 3 by ELISA in NDEA-induced HCC rats; conditions: HCC afflicted rats, 50 mg/kg b.wt orally daily for 5 weeks
Method in brief: as §1

[6] = test system: lipocalin-2 (LCN-2); test: Serum lipocalin-2; conditions: HCC afflicted rats, 50 mg/kg b.wt orally daily for 5 weeks
Method in brief: as §1

[7] = test system: hepatocellular carcinoma (HCC) afflicted rats; test: Histological examination of liver tissue sections; conditions: 50 mg/kg b.wt orally daily for 5 weeks, H and E stain
[8] = Oral pharmacokinetic study in normal rats
[9] = Oral pharmacokinetic study in HCC-induced rats; conditions: serum
Method in brief: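 HCC induced by oral NDEA (20 mg/kg five times weekly for 4 weeks, then 10 mg/kg for 1 week). Rats (n=6) were fasted 12 h, then given one oral 50 mg/kg dose of free or nanocomposite test compound. Serum was sampled 0.083–24 h, spiked with pyrogallol and extracted into ethyl acetate. Measured by C18 HPLC at 280 nm; non-compartmental analysis, ke from terminal log-linear slope, MRT = AUMC/AUC.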

[10] = normal rats, single dose 50 mg/kg p.o., serum
[11] = normal rats, single dose 50 mg/kg p.o., serum, 50 mg/kg

O=C(O)c1cc(O)c(O)c(O)c1 [GA, 3,4,5-trihydroxy benzoic acid]
Serum AFP [1]: 41.19 ± 0.83^b ng/ml
Serum ENG [2]: 4.16 ± 0.14^b ng/ml
Serum HSP-70 [3]: 43.56 ± 0.8426^b ng/ L
Change in serum Bcl-2 with respect to the HCC group [4]: -32.9%
Change in serum pro-caspase 3 with respect to the HCC group [5]: -60.5%
Change in serum LCN-2 with respect to the HCC group [6]: -34.8%
Histopathological findings in liver tissue section [7]: markedly recovered the anaplastic changes in the rat liver tissues; also recorded: congestion in the portal vein, multiple newly formed bile ducts and inflammatory cells infiltration in between at the portal area; also recorded: focal aggregations of mononuclear leucocytes inflammatory cells were detected in the hepatic parenchyma
AUMC [8, 10]: 2.03 ± 0.44 µg·mL/h
AUMC last [8, 10]: 1.3 ± 0.13 µg·mL/h
Duration of action ([8]; normal rats, single dose 50 mg/kg p.o., serum concentration-time profile): approximately 1 hr
C max [8, 11]: 1570 ± 108 ng/mL
MRT [8, 11]: 1.063 ± 0.155 h
AUC(0-inf) ([8]; rat, serum, po, 50 mg/kg): 1890 ± 130 ng·h/mL
AUC(0-t) ([8]; rat, serum, po, 50 mg/kg): 1640 ± 45 ng·h/mL
Tmax ([8]; rat, serum, po, 50 mg/kg): 0.46 ± 0.085 h
half-life ([8]; rat, serum, po, 50 mg/kg): 0.62 ± 0.09 h
Cmax ([8]; rat, serum, po, 50 mg/kg, C max, normal rats, single dose 50 mg/kg p.o.): 1590 ng/mL
MRT ([8]; rat, serum, po, 50 mg/kg, MRT, normal rats, single dose 50 mg/kg p.o.): 1.06 h
AUMC last ([9]; HCC-afflicted rats, single dose 50 mg/kg p.o.): 1.55 ± 0.014 µg·mL/h
AUC(0-inf) ([9]; rat, po, 50 mg/kg): 1670 ± 40 ng·h/mL
AUC(0-t) ([9]; rat, po, 50 mg/kg): 1340 ± 194 ng·h/mL
MRT ([9]; rat, po, 50 mg/kg): 1.43 ± 0.34 h
half-life ([9]; rat, po, 50 mg/kg): 1.4 ± 0.32 h
